Results from ChEMBL document CHEMBL4673384, “Studying Histone Deacetylase Inhibition and Apoptosis Induction of Psammaplin A Monomers with Modified Thiol Group” (ACS Med Chem Lett, 2021).
Activity calls are given as the source filed them. The calls are words filed in the database; no cut-off is given here.

Tests used:
[1] = Toxicity in mouse LL/2 cells inoculated C57BL/6J mouse assessed as effect on body weight by measuring end body weight at 25 mg/kg, ip administered for 12 days and measured for every 2 days (reference value: 18.1 +/- 0.2 g); type: organism-based; settings: in vivo, 288 h, time 12 day
[2] = Toxicity in mouse LL/2 cells inoculated C57BL/6J mouse assessed as effect on body weight by measuring initial body weight at 25 mg/kg, ip administered for 12 days measured for every 2 days (reference value: 18.4 +/- 0.4 g); type: organism-based; settings: in vivo, 288 h, time 12 day
[3] = Antitumor activity against mouse LL/2 cells inoculated in C57BL/6J mouse assessed as tumor growth inhibition at 25 mg/kg, ip administered for 12 days; type: functional, Lewis lung carcinoma; design: scale not given: the % may be the effect or the level left; settings: time 12 day
[4] = Antitumor activity against mouse LL/2 cells inoculated in C57BL/6J mouse assessed as reduction of tumor weight at 25 mg/kg, ip administered for 12 days measured at day 14 (reference value: 0.98 +/- 0.07 g); type: functional, Lewis lung carcinoma; settings: time 12 day
[5] = Antiproliferative activity against mouse LL/2 cells assessed as cell growth inhibition incubated for 96 hrs by MTT assay; type: functional, Lewis lung carcinoma
[6] = test system: HCT-116; assay: Antiproliferative activity against human HCT-116 cells assessed as cell growth inhibition incubated for 96 hrs by MTT assay; type: functional
[7] = test system: A549; assay: Antiproliferative activity against human A549 cells assessed as cell growth inhibition incubated for 96 hrs by MTT assay; type: functional
[8] = test system: MCF7; assay: Antiproliferative activity against human MCF7 cells assessed as cell growth inhibition incubated for 96 hrs by MTT assay; type: functional
[9] = target: T1, Histone deacetylase 2 (Homo sapiens, UniProt Q92769); assay: Inhibition of HDAC2 in human HL-60 cells assessed as increase in Ac-H3 level at 0.5 to 8 uM incubated for 24 hrs by Western blot analysis; type: cell-based; settings: dose 0.5-8 µM
T1 sequence (Q92769 whole entry): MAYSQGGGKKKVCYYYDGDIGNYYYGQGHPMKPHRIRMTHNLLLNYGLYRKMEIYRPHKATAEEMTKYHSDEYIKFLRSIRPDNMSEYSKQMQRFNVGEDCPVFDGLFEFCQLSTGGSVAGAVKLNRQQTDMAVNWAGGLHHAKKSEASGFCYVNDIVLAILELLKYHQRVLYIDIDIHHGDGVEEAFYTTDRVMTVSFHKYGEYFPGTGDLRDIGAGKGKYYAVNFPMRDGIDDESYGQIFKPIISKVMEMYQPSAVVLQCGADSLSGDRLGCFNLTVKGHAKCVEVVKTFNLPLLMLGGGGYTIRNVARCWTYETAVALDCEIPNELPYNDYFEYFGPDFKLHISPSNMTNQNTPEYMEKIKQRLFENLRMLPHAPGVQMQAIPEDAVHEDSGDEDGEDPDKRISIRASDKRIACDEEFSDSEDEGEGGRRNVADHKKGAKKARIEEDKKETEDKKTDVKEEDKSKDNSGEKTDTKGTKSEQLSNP
In short: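 Compound given to HL-60 cells for 24 h at the stated concentrations, then lysed. Acetyl-histone H3 and acetyl-α-tubulin levels were read by Western blot, with total H3, α-tubulin or β-actin as references.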

[10] = test system: HL-60; assay: Induction of apoptosis in human HL-60 cells assessed as cleavage of caspase-3 at 0.5 to 8 uM after 24 hrs Western blot analysis; type: functional, cell-based; settings: dose 0.5-8 µM
In short: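 HL-60 cells were treated for 24 h at the indicated concentrations, then analysed by Western blot. Blots were probed for cleavage of PARP and caspase-3, -8 and -9. Ac-H3, Ac-α-tubulin and β-actin were also detected, with β-actin as the loading reference.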

[11] = test system: HL-60; assay: Induction of apoptosis in human HL-60 cells assessed as late apoptotic cells at 4 uM incubated for 24 hrs by propidium iodide and annexin-V FITC staining based FACS analysis (reference value: 4.2 %); type: functional
[12] = test system: HL-60; assay: Induction of apoptosis in human HL-60 cells assessed as viable cells at 4 uM incubated for 24 hrs by propidium iodide and annexin-V FITC staining based FACS analysis (reference value: 92.05 %); type: functional; settings: read-out: Activity
[13] = test system: HL-60; assay: Induction of apoptosis in human HL60 cells assessed as viable cells at 2 uM incubated for 24 hrs by propidium iodide and annexin-V FITC staining based FACS analysis (reference value: 92.05 %); type: functional; settings: read-out: Activity
[14] = target: T2, Protein deacetylase HDAC6 (Homo sapiens, UniProt Q9UBN7); assay: Inhibition of recombinant full length C-terminal FLAG-tagged human HDAC6 expressed in baculovirus infected Sf9 cells using Boc-Lys(Ac)-AMC as substrate preincubated for 15 mins followed by substrate addition and measured after 60 mins by fluorescence based assay
T2 sequence (Q9UBN7 whole entry): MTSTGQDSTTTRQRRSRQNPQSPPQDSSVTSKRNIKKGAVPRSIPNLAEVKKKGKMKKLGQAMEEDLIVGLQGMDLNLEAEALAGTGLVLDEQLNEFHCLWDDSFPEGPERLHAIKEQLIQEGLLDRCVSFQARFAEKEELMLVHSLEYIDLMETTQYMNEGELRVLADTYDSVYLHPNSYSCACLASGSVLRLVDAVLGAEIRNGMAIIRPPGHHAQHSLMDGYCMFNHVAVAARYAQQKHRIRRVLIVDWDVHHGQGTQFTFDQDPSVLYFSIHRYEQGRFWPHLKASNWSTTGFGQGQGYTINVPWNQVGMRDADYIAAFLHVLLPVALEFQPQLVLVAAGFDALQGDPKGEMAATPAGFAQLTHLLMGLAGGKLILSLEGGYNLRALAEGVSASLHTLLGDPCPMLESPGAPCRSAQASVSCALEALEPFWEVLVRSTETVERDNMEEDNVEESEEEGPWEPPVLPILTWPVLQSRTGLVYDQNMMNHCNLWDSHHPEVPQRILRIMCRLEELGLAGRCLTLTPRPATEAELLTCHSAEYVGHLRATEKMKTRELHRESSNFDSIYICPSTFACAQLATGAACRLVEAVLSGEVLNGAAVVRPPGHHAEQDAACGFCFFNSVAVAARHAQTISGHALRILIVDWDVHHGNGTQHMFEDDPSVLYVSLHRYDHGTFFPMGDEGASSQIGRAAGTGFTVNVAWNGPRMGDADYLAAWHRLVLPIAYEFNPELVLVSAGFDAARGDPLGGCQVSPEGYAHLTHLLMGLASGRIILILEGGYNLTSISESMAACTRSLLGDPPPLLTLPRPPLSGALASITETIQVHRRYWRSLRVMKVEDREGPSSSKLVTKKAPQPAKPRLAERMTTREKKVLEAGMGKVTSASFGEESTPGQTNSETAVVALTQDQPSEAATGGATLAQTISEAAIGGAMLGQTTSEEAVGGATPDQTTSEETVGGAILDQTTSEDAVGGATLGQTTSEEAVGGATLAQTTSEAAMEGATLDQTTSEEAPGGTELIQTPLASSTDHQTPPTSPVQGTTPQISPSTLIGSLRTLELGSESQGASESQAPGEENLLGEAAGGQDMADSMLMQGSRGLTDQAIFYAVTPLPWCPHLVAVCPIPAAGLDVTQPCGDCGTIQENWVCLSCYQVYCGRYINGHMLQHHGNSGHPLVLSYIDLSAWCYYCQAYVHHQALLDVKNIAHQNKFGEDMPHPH

[15] = target: Histone deacetylase 3/Nuclear receptor corepressor 2 (HDAC3/NCoR2) (Homo sapiens, UniProt O15379); assay: Inhibition of C-terminal His-tagged recombinant human HDAC3 (1 to 428 residues)/N-terminal GST-tagged recombinant human NCoR2 (395 to 489 residues) co-expressed in baculovirus infected Sf9 cells using Boc-Lys(Ac)-AMC as substrate preincubated for 15 mins followed by substrate addition and measured after 60 mins by fluorescence based assay
Chain of Histone deacetylase 3/Nuclear receptor corepressor 2 (HDAC3/NCoR2) (O15379 whole entry, the tested form may be a part): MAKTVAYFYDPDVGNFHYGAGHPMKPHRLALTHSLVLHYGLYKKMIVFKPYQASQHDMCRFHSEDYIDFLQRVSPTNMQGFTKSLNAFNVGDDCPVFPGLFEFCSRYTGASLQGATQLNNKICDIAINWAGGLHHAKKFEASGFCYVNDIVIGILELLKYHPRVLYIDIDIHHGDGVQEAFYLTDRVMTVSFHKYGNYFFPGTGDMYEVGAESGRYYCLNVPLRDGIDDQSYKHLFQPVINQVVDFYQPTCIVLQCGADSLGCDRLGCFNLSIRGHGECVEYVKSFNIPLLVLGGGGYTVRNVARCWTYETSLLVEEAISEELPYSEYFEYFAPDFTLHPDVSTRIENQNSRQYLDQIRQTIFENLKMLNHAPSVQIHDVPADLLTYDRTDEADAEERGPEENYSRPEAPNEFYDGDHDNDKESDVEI
Chain of Histone deacetylase 3/Nuclear receptor corepressor 2 (HDAC3/NCoR2) (Q9Y618 whole entry, further chain, the tested form may be a part): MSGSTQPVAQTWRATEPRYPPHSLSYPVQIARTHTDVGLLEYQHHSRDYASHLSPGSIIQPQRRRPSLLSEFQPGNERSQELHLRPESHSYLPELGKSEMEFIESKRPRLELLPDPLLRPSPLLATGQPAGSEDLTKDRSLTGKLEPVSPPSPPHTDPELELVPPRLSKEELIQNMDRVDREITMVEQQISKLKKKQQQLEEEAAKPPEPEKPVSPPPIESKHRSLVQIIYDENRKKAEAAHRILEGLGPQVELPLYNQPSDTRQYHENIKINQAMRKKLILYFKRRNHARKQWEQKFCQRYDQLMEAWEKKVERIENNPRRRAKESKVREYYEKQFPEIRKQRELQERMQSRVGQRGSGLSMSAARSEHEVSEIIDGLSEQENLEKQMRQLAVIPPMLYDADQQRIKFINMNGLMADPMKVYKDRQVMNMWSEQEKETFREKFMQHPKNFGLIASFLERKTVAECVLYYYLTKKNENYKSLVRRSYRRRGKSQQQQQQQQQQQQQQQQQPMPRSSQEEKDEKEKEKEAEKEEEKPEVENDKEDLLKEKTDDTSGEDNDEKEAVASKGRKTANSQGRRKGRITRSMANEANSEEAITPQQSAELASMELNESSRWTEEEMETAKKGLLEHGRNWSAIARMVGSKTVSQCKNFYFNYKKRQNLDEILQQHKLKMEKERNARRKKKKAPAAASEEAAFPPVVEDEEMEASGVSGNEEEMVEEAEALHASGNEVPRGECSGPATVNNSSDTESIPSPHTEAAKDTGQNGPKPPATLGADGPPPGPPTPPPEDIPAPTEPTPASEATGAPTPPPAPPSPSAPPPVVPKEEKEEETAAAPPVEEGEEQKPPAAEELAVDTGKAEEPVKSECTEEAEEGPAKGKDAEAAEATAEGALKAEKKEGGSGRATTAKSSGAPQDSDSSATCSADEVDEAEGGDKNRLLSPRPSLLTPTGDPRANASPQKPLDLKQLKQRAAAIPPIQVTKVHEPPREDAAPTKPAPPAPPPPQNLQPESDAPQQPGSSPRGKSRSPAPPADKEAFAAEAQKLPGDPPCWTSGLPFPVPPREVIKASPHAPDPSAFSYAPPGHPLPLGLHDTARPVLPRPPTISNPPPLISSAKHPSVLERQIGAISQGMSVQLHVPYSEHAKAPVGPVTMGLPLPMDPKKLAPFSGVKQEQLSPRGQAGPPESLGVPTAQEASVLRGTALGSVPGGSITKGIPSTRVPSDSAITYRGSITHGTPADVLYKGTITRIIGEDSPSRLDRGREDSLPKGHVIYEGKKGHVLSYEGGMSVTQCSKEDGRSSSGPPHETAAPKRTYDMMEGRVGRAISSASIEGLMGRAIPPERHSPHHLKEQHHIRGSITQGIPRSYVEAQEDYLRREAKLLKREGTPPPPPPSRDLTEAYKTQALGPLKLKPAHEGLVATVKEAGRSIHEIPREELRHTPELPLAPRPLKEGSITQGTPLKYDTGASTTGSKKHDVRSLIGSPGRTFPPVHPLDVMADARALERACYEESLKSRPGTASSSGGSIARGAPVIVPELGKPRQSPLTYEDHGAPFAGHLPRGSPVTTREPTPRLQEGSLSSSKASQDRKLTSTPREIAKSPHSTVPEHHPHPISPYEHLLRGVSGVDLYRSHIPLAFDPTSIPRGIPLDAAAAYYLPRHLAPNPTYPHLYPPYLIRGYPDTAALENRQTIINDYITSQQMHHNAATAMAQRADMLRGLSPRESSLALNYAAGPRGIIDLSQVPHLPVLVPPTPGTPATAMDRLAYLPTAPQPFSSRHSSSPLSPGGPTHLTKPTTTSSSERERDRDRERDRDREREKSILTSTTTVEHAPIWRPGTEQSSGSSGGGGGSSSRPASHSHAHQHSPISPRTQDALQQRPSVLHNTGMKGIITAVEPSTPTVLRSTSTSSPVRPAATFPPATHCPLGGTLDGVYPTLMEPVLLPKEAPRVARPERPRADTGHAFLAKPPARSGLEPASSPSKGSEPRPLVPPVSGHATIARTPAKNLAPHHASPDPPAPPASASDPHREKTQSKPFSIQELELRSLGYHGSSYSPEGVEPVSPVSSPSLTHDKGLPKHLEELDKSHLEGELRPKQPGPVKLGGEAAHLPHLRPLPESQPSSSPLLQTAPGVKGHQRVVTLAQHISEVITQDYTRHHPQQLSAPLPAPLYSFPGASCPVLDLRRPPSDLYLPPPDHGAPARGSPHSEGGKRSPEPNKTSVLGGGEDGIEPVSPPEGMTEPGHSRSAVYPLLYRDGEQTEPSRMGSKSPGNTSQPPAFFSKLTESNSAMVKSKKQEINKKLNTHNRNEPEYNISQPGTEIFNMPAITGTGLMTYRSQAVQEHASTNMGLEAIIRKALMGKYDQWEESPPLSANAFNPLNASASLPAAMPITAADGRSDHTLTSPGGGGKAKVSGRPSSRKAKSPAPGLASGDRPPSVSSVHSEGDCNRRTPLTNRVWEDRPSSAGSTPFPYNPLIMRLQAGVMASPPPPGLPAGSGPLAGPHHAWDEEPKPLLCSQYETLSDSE

[16] = target: T1, Histone deacetylase 2; assay: Inhibition of recombinant full length C-terminal FLAG-tagged human HDAC2 expressed in baculovirus infected Sf9 cells using Boc-Lys(Ac)-AMC as substrate preincubated for 15 mins followed by substrate addition and measured after 60 mins by fluorescence based assay
[17] = target: Histone deacetylase 1 (Homo sapiens, UniProt Q13547); assay: Inhibition of recombinant full length C-terminal FLAG/His-tagged human HDAC1 expressed in baculovirus infected Sf9 cells using Boc-Lys(Ac)-AMC as substrate preincubated for 15 mins followed by substrate addition and measured after 60 mins by fluorescence based assay
Chain of Histone deacetylase 1 (Q13547 whole entry): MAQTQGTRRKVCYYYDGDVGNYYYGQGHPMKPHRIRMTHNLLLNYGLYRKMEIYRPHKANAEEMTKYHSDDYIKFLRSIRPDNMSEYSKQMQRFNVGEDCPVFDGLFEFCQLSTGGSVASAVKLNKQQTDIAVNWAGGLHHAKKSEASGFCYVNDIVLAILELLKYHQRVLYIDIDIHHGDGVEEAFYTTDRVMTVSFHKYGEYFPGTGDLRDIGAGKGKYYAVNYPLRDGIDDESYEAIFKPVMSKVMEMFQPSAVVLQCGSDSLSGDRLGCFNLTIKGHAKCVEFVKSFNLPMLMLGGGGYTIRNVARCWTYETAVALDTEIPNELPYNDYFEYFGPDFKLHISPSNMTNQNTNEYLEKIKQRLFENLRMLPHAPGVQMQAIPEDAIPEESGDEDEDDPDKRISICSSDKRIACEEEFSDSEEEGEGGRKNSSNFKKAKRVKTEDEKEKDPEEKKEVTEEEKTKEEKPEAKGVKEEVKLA

[18] = test system: HL-60; assay: Growth inhibition of human HL-60 cells after 72 hrs by trypan blue dye based assay; type: functional; settings: for GI50: Homo sapiens, HL-60
In short: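 HL-60 leukemia cells were exposed to compound for 72 h. Growth inhibition is reported as IG50 (half the growth inhibition concentration), as means plus SD of three independent experiments.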

SMILES | Activity [1] | Activity [2] | Activity [3] | Activity [4] | IG50 [5] | IG50 [6] | IG50 [7] | IG50 [8] | inhibition [9] | Activity [10] | Activity [11] | viability at 4 µM [12] | viability at 2 µM [13] | IC50 [14] | IC50 [15] | IC50 [16] | IC50 [17] | GI50 [18] | IG50 [18]
O=C(NCCS)/C(Cc1ccc(O)c(Br)c1)=N/O | 18.3 g | 18.5 g | 55.99% | 0.48 g | 3.9 µM | 5.9 µM | 10.7 µM | 17 µM | Active | Active | 4.7% | 93.3% | 93.6% | 960 nM | 120 nM | 210 nM | 52 nM | 680 nM | 
O=C(NCCSSCCNC(=O)/C(Cc1ccc(O)c(Br)c1)=N/O)/C(Cc1ccc(O)c(Br)c1)=N/O [PSAMMAPLIN A] | 18.4 g | 18.2 g | 66.04% | 0.34 g | 2.64 µM | 2.3 µM | 2.9 µM | 4.14 µM | Active | Active | 26.7% | 66.2% | 67.1% | 311 nM | 12.4 nM | 33 nM | 8 nM | 370 nM | 
O=C(CCNC(=O)/C(Cc1ccc(O)c(Br)c1)=N/O)NO | 18.4 g | 18.9 g | 54.68% | 0.45 g | 5 µM | 0.9 µM | 1.1 µM | 1.09 µM |  |  |  |  |  | 96 nM | 20 nM | 33 nM | 18 nM |  | 0.57 µM
